In ChEMBL document CHEMBL4376862, “Synthesis and evaluation of novel chlorophyll a derivatives as potent photosensitizers for photodynamic therapy” (Eur J Med Chem, 2020):
The source made the active and inactive calls. No cut-off for these calls is given here.

Legend:
[1] = tested on: A549; test: Phototoxicity in human A549 cells assessed as reduction in cell viability in presence of irradiation with laser light at 1 J/cm2 by fluorescence microscopic method relative to control; format: functional
Method in brief: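 A549 cells were grown in F-12K with 10% FBS at 37 °C in 5% CO2. Cells were treated with photosensitizer and exposed to 650 nm laser at 0 or 1 J/cm2, with a laser-alone group. Viable cells were then stained with calcein (green) and nuclei with DAPI (blue), and imaged by fluorescence microscopy.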

[2] = tested on: A549; test: Induction of apoptosis in human A549 cells assessed as necrotic cell in presence of 1J/cm2 light irradiation measured after 4 hrs by annexin V-FITC and propidium iodide staining based flow cytometric analysis (reference value: 0.00%); format: functional
Method in brief: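 After PDT at 1 J/cm2, A549 cells collected 4 h later, stained with annexin V-FITC and propidium iodide per kit instructions; flow cytometry with at least 10,000 events per sample.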

[3] = tested on: A549; test: Cytotoxicity against human A549 cells assessed as apoptotic lesions in absence of light by fluorescence microscopic method; format: cell-based
[4] = tested on: Mus musculus; test: Phototoxicity in ICR mouse assessed as ear weight at 0.45 mg/kg, iv followed by 10 mW/cm2 light irradiation for 10 mins at 1 day after drug challenge measured after 1 day of light irradiation (reference value: 12.6 +/- 1.2 mg); format: organism-based; conditions: in vivo
[5] = tested on: A549; test: Induction of apoptosis in human A549 cells assessed as caspase-3 activity using Ac-DEVD-pNA as substrate in presence of laser light irradiation measured upto 12 hrs; format: functional, cell-based
[6] = Dark toxicity in human A549 cells assessed as reduction in cell viability incubated under dark for 24 hrs measured after 48 hrs by MTT assay; format: cell-based; conditions: read-out: TC50
Method in brief: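 A549 cells seeded at 5×10^4 cells/100 µL per well for 24 h, treated in the dark with […] (so in the source) for 24 h; MTT added 4 h, absorbance 570 nm, 48 h later; viability as OD treated/OD control; triplicate, mean ± SD.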

[7] = Emission property of a compound in DMSO assessed as red shift at 5 uM on excitation with light at 410 to 415 nm by 3D fluorescence spectra analysis; format: physicochemical
Method in brief: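 Stock 1 mM in DMSO, measured at […] (so in the source); excitation scanned 350–640 nm, emission 600–750 nm, 1 nm steps, room temperature, quartz cuvettes; 3D fluorescence matrix spectra recorded.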

[8] = tested on: A549; test: Induction of apoptosis in human A549 cells assessed as necrosis incubated for 4 hrs under dark condition by annexin V-FITC and propidium iodide staining based flow cytometric analysis (reference value: 0.00%); format: cell-based; conditions: a549, 4 h
[9] = tested on: A549; test: Photodynamic antitumor activity against human A549 cells xenografted in BALB/c nude mouse at 0.15 mg/kg, iv followed by laser light irradiation at 120 J/cm2 measured after 14 days; format: functional, organism-based
Method in brief: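 Male BALB/c nude mice (5–6 weeks, 14–16 g) given 2×10^6 A549 cells s.c. in 0.2 mL PBS; at 6–7 mm tumors randomized into ten groups; drug via tail vein, 650 nm diode laser 120 J/cm2 at 180 mW/cm2 24 h later; caliper volume a×b²/2, followed 14 days.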

SMILES | Activity [1] [%] | Activity [2] [%] | Activity [3] | Activity [4] [mg] | Activity [5] | CC50 at 24 h [6] [µM] | Activity [7] [nm] | Activity [8] [%] | Activity [9]
CCC1=C(C)c2cc3[nH]c(cc4nc(c5c6[nH]c(cc1n2)c(C)c6C(=O)C5)[C@@H](CCC(=O)NCC(=O)CCC(=O)O)[C@@H]4C)c(C)c3C(C)OCCO (stereo partly drawn) | 34.15 | 0.7 | Non-Toxic | 13.3 | Active | 8.88 | 661 to 669 | 2.75 | Active
CCCCOC(C)c1c(C)c2cc3nc(c4c5[nH]c(cc6nc(cc1[nH]2)C(C)=C6CC)c(C)c5C(=O)C4)[C@@H](CCC(=O)NCC(=O)CCC(=O)O)[C@@H]3C (stereo partly drawn) | 30.69 | 10.92 | Non-Toxic | 12.9 | Active | 2.01 | 661 to 669 | 2.3 | Active
